Only some compounds are listed: those with a hit (about 1.9% of all), similar ones and a draw of the others.
HDAC3 inhib = blocks human histone deacetylase 3; recombinant HDAC3, fluorogenic peptide/trypsin coupled, fluorescence; O15379; inhibition, % at 8.3 µM; 320,000 tested, 0.15% active; in the data active = inhibition above about 26%, passing the limit was not always enough
Target sequence (O15379 whole entry, looked up): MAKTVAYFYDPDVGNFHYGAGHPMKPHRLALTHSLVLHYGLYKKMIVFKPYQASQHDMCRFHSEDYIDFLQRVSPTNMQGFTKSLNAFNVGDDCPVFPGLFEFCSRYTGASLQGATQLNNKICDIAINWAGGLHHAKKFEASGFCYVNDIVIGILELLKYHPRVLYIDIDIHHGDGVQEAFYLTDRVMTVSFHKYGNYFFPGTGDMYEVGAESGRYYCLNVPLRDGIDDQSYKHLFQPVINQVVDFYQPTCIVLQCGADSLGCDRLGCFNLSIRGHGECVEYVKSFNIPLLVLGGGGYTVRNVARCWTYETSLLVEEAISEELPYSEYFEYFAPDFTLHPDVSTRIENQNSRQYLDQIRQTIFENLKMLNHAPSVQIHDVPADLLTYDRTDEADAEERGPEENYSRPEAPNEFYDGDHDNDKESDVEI
Runt-CBFb FRET = inhibitors of human RUNX1 Runt domain binding to CBFb; inhibition, % at 20 µM; Cerulean-Runt/Venus-CBFb FRET ratio 530/480, 1 h; AID 1496; Q01196+Q13951; 220,000 tested, 0.46% active;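 active = inhibition over about 50% at 20 µM in the single-dose screen, limit read from the data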
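Doses: 20 µM compound in 1% DMSO | Material: Cerulean-labeled Runt domain protein | Amount: Each fluorescent fusion protein 100 nM | Schedule: Two 1 h room-temperature incubations shielded from light | Measured by: FRET fluorescence | Evaluation: Loss of energy transfer signal | Controls: Unlabeled CBFb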
CaV13 ICDI inh = Disruptors of the CACNA1D IQ motif to Ca2+-dependent inactivation inhibitor domain association, primary screening, Förster resonance energy transfer in intact living …; HEK cells, CFP/YFP FRET ICDI-IQ, plate reader, 10 min; percent FRET-ratio fall versus neutral wells; inhibition, % at 12.3 µM; 340,000 tested, 0.098% active; AID 743397;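 active = mean replicate inhibition of at least 30% and at least 1% of replicates passing that level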
RanGTP-Impb inh = inhibitors of RanGTP-importin-beta interaction, primary screen, biochemical, FRET, CFP-Ran, YFP-importin-beta, homogeneous. 300,000 tested, 1.1% active. inhibition, % (test concentration not listed). cell-free CFP-Ran/YFP-importin-beta FRET ratio. AID 2216;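 active = more than half of the replicate wells show a fall in the fluorescence ratio signal beyond about 16%, limit read from the data, passing the limit was not always enough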
Runt-SMMHC FRET = inhibitors of human RUNX1 Runt domain binding to CBFb-SMMHC; inhibition, % at 20 µM; Q01196+Q13951; AID 1434; 220,000 tested, 0.74% active; Cerulean-Runt/Venus-CBFb-SMMHC FRET ratio 530/480, 1 h;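 active = mean inhibition across duplicate retests at 20 µM reaching about 50%, limit read from the data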;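 note: inhibitors lower the FRET ratio by blocking Runt binding to CBFb-SMMHC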
LANA-H2A inh = blocks KSHV LANA binding to histone H2A/H2B; Q9QR71; cell-free LANA-H2A/H2B peptide, fluorescence polarization; inhibition, % (test concentration not listed); 320,000 tested, 0.6% active; AID 2629; in the data active = inhibition mostly above about 10%, no sharp cut-off; inactive = mostly below about 6.7%
A number is an active result; . = inactive; / = not tested or not shown; ! = repeats disagree.

SMILES	HDAC3 inhib	Runt-CBFb FRET	CaV13 ICDI inh	RanGTP-Impb inh	Runt-SMMHC FRET	LANA-H2A inh
COCCN1C(=O)N(C)[C@@H](c2ccccc2)C(C(C)=O)=C1C	.	.	.	.	.	.
Cn1cc(S(=O)(=O)NC2CCCCC2)c(=O)n(C)c1=O	.	/	.	.	/	.
CN(C)CCC1Sc2ccccc2Oc2ccccc21 (stereo not given)	.	.	/	.	.	.
CCc1cc2c(CN3CCN(CC)CC3)cc(=O)oc2cc1O	.	.	.	115	61	.
COc1ccc(N2C(=NC(=O)c3ccccc3)SC3CS(=O)(=O)CC32)cc1 (stereo not given)	.	/	.	.	/	.
COc1ccc(Br)c(C(=O)OCC(=O)NC2CC2)c1	.	/	.	/	/	.
Cc1cc2ccccc2c(=O)[nH]1	/	.	/	.	.	.
CCCn1nc(NC(=O)c2ccco2)c2cc3ccccc3nc21	.	.	.	46	.	.
COc1cc(C2C3=C(CCCC3=O)Nc3ccc4ncccc4c32)ccc1O (stereo not given)	.	.	.	.	.	.
O=C1CCCN2N=C(SCC(=O)Nc3ccc(Cl)cc3)SC2=N1	.	/	.	.	/	.
Cc1ccccc1-n1c(=O)c(C#N)cc2c(=O)n3ccccc3nc21	.	.	.	128	59	.
COC(=O)C(CCCN1C(=O)c2ccccc2C1=O)(NC(C)=O)c1nn[nH]n1 (stereo not given)	.	.	.	.	.	19
CC(C)(C)OC(=O)NCCCCCc1cn([C@@H](CO)C(=O)NCCCCCCCCCCC(=O)N2CCN(C(=O)OC(C)(C)C)CC2)nn1	31	/	.	/	/	.
COc1cc(C(=O)Nc2sc3c(c2C#N)CCN(C(C)=O)C3)cc(OC)c1OC	.	.	.	38	79	.
c1cc2ccc3ccc(CN4CCOCC4)c4ccc(c1)c2c34	.	/	.	45	.	.
COc1cc2nc3c4ccccc4n(CC#N)c3nc2cc1OC	/	.	.	.	51	/
CCCc1cc(N2CCN(C(=O)c3ccco3)CC2)n2c(nc3ccccc32)c1C#N	.	.	.	31	65	.
CCN(CC)c1ccc2cc(S(=O)(=O)c3ccc(C)cc3)c(=O)oc2c1	.	.	.	137	79	.
N=c1c(C(=O)NCC2CCCO2)cc2c(=O)n3ccccc3nc2n1Cc1cccnc1 (stereo not given)	.	.	/	182	57	.
C[C@@H]1CN([C@H](C)CO)C(=O)c2cccc(NC(=O)NC3CCCCC3)c2O[C@@H]1CN(C)C(=O)Nc1ccc(C(F)(F)F)cc1	28.4	/	/	/	/	.
Cc1cc(C)cc(C(=O)Nc2cccnc2)c1	.	/	.	.	/	.
COCCCNC(=O)c1c(N)n(-c2ccc3c(c2)OCO3)c2nc3ccccc3nc12	.	.	.	.	.	.
N#CC(C#N)=Cc1c[nH]c(=O)c(C#N)c1Nc1ccccc1	.	/	.	67	/	.
COc1ccc(CN2CCC(C)CC2)cc1OCc1ccccc1	.	/	.	.	/	.
COc1ccc(F)cc1S(=O)(=O)NC1CCCC1	.	.	/	.	.	82
SMILES	HDAC3 inhib	Runt-CBFb FRET	CaV13 ICDI inh	RanGTP-Impb inh	Runt-SMMHC FRET	LANA-H2A inh
CC(NC(=O)COC(=O)CCc1ccc(S(=O)(=O)N2CCOCC2)cc1)C1CC2CCC1C2 (stereo not given)	.	.	.	.	.	.
O=C(CCCN1C(=O)CSc2ncccc21)N1CCN(Cc2ccccc2)CC1	.	.	37	.	.	.
COc1ccc(NC(=O)[C@@H]2[C@@H]3C(=O)N(C4CCCCC4)C(=O)[C@@H]3C3c4ccccc4C=CN32)cc1 (stereo not given in full)	.	.	/	.	.	17.3
O=C(CSc1nnc(-c2ccccc2)o1)NC1CC1	.	/	.	.	/	.
N=c1c(C(=O)NCc2ccccc2)cc2c(=O)n3ccccc3nc2n1CCCN1CCOCC1	.	58	/	/	.	.
CCOC(=O)c1cnc(-n2nc(C)cc2C)nc1Nc1ccc(C)cc1	/	.	.	.	.	/
CN(C)CC/C=C1\c2ccccc2COc2ccccc21	/	.	.	.	.	70

Screens (PubChem)
